# Screens: PubChem BioAssay, several laboratories
# ASAP1 inh: ASAP1 ArfGAP inhibition; inhibition, % at 16.5 µM; ASAP1-stimulated ARF1 GTP hydrolysis, GDP FP detection; 0.19% of 360,000 active; in the data active = inhibition above about 25%
# Target sequence (Q9ULH1 325-724 limits assumed): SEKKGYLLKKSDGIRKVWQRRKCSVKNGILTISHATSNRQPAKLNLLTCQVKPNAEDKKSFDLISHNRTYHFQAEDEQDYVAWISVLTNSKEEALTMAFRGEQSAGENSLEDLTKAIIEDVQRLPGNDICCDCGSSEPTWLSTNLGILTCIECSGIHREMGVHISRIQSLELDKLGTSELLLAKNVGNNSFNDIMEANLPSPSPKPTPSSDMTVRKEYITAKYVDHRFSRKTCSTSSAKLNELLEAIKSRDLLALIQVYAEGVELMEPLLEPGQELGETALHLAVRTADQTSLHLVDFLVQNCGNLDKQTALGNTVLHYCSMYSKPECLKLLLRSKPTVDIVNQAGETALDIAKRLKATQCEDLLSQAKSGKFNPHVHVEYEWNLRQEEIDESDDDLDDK
# H9c2 protect: protects H9c2 cardiomyocytes from peroxide injury | H2O2 injury protection, ATPLite, 2 h | protection from H2O2 cell death, % at 20 µM | 0.63% of 360,000 active | AID 588492;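 active = compounds giving at least 50% protection of heart cells from peroxide-induced death in the single-dose screen, raw or plate-pattern-corrected value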
# Neddylation inh: blocks human cullin neddylation; P61081+Q13564; AID 651699; TR-FRET cullin neddylation, biochemical; 0.58% of 360,000 active; inhibition, % at 25 µM; in the data active = inhibition above about 36%
# ARFGAP1 inh: rat ARFGAP1 inhibition | 0.26% of 360,000 active | inhibition, % at 16.5 µM | Arfgap1-stimulated ARF1 GTP hydrolysis, GDP FP detection | AID 651572;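 active = inhibition above a per-plate limit, mean inhibition of low control wells plus 3 SD, cut at about 25% in these data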
# Target sequence (Q62848 1-136 limits assumed): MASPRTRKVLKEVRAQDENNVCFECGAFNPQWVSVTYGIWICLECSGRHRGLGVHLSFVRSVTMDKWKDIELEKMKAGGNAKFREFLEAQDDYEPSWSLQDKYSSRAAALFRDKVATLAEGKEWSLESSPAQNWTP
#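 Repeats: one replicate per compound; assay system: rat Arfgap1 catalytic domain, aa 1-136; times: enzyme reaction 120 min at 25 °C after 20 min preincubation; detection: FP of antibody-bound GDP Alexa 633 tracer, ex 620/em 688 nm; benchmarks: high control wells lacking Arfgap1, low control full reaction with DMSO; reagent: human ARF1(Δ1-17)-GTP substrate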
# Numbers stand for hits; n = inactive; x = no result given. A selection: hits, their analogues and other compounds. The true share with any hit is near 1.6%.
SMILES,ASAP1 inh,H9c2 protect,Neddylation inh,ARFGAP1 inh
COc1ccc(OC(=O)N(C)C[C@@H]2OCc3cn(nn3)CCCC(=O)N([C@@H](C)CO)C[C@H]2C)cc1,n,n,n,n
CCN(CC)C(=O)CSc1nnc(-c2ccc(S(=O)(=O)N3CCOCC3)cc2)n1C,n,n,n,n
O=C(CNC(=O)c1ccccc1F)N/N=C/c1cc(Br)ccc1OC(=O)/C=C/c1ccco1,n,57,n,n
Cc1ccc(/C=C/c2ccc(=O)n(Cc3ccc(F)cc3)n2)cc1,n,n,x,n
Cc1ccc(C)c2[nH]c(=O)c(CN(Cc3ccc4c(c3)OCO4)Cc3nnnn3Cc3ccco3)cc12,n,60,n,n
CC(=O)N1CCN(c2ccc(NC(=O)c3cc4ccccc4o3)cc2)CC1,n,n,n,n
COc1ccc(S(=O)(=O)Nc2ccc3c(c2)C(=O)N([C@H](C)CO)C[C@H](C)[C@H](CN(C)C(=O)Nc2ccc(F)cc2)OCCCC[C@@H](C)O3)cc1,n,x,x,n
COC1=C(Br)C(=O)c2ncccc2C1=O,47.4,n,n,n
CCOC(=O)CSc1nnc(CSc2nc3sc4c(c3c(=O)[nH]2)CCC4)n1-c1ccccc1,n,n,n,n
CCSc1nnc(N)s1,n,76.3,n,n
COc1ccc2o/c(=N/NC(=O)c3cccs3)c(C(N)=O)cc2c1,n,54,n,n
Cc1ccccc1-c1cc2nc(Nc3ccc(F)cc3)n(C)c(=O)c2s1,n,n,n,n
O=C(NNC(=O)c1cc2cc(Br)ccc2oc1=O)c1ccc(O)cc1O,n,76.8,n,n
CCOC(=O)c1sc2nc[nH]c(=O)c2c1C,n,n,n,n
COc1ccc2sc(-c3ccc(SC)cc3)c(C#CCO)c2c1,n,n,38.5,n
CCc1nc2c(OCc3ccccc3C)cccn2c1N(C)C(=O)c1ccc(C)cc1,n,n,n,n
CC(C)(C)N(Cc1ccccc1)C(=O)CSc1nc2ccccc2c(=O)[nH]1,n,n,n,n
NC(=O)N=Nc1c2[nH]c3ccccc3nc-2c2ccccc12,n,59.6,n,n
CS(=O)(=O)c1ccc(OCCCN2CCC(C(O)(c3ccccc3)c3ccccc3)CC2)cc1,n,x,x,n
CC(=O)Nc1cccc(-c2cc(NC=O)c3ncc(-c4cccc(C(C)=O)c4)n3c2)c1,n,71,n,n
O=C(NC1CCCC1)[C@@H]1CCCN1C(=O)[C@@H](NS(=O)(=O)c1ccc(F)cc1F)C1CCCCC1,n,x,x,n
O=C(Cn1[nH]c(=O)c2ccccc2c1=O)N1CC=C(c2ccccc2)CC1,n,47.9,n,n
CCN(CC)C(=O)COc1ccc2c3c(c(=O)oc2c1)CCCC3,n,n,x,n
O=C(CNC(=O)C1COc2ccccc2O1)N/N=C/c1ccc(O)cc1O (stereo not drawn),n,63,n,n
CC(C(=O)Nc1ccc2nccnc2c1)N1C(=O)C2C3C=CC(C3)C2C1=O (stereo not drawn),n,n,54,n
SMILES,ASAP1 inh,H9c2 protect,Neddylation inh,ARFGAP1 inh
OCCCNC(=S)Nc1ccc(Oc2ccccc2)cc1,n,n,n,n
CC(=O)CSc1nc2ccc(Nc3nc(N4CCOCC4)nc(N4CCOCC4)n3)cc2s1,n,n,n,n
CC(C)COc1nc2ccccc2c(=O)n1OCC(=O)O,n,58,n,n
COc1ccc(-c2cc(NC=O)c3ncc(-c4cccc(C(C)=O)c4)n3c2)cc1,n,65,n,n
COc1ccc(-n2nc(C(=O)NCC(=O)Nc3cc(OC)c(OC)c(OC)c3)c3ccccc3c2=O)cc1Cl,n,58.1,n,n
CCOC(=O)c1c(C)nc2sc3c(=O)n(-c4ccc(C(C)=O)cc4)cnc3c2c1-c1ccc(OC)cc1,n,68.3,n,n
CC1Cn2c(nnc2-c2ccccc2O)S1 (stereo not drawn),n,n,n,n
COc1cccc(C=C(C(C)=O)C(=O)c2ccccc2)c1,n,x,n,n
COc1ccc(NC(=O)CCc2ccccc2)cc1S(=O)(=O)N1CCCCC1,n,n,n,n
CCOC(=O)CSc1nc2sccc2c(=O)[nH]1,n,n,n,n
Cc1cccc(-n2ncc3c(NCCCN4CCCC4=O)ncnc32)c1,n,n,38,n
CCN(CC)S(=O)(=O)c1cccc(C(=O)Nc2cc3oc4ccccc4c3cc2OC)c1,n,n,n,n
Cc1cccc(OCCn2nc(C(=O)O)c3ccccc3c2=O)c1,n,73,n,n
CC(C)[C@@H](C)/C=C/[C@@H](C)[C@H]1CC[C@@H]2[C@]1(C)CCC1[C@]23C=C[C@]2(C[C@@H](O)CC[C@]12C)N(c1ccc(Br)cn1)O3 (stereo partly drawn),n,x,x,n
Nc1c(C(=O)NC2CC2)c2nc3ccccc3nc2n1-c1ccc2c(c1)OCO2,n,77,50,n
CCCn1c(=O)c(C(=O)NCCc2ccc(Cl)cc2)c(O)c2ccccc21,n,53.6,n,n
CCC(=O)OCCNc1cc(Sc2nccn2C)c2nonc2c1[N+](=O)[O-],n,n,n,n
Cn1c2ccccc2c2cc(/C=N/NC(=O)c3ccc(O)cc3O)ccc21,x,n,68,x
O=c1cc(CSc2nc3ccccc3c(=O)[nH]2)c2ccc(O)cc2o1,n,94,n,n
O=C(CC1CC2CCC1C2)Nc1nc(-c2ccccn2)cs1 (stereo not drawn),n,53.3,n,n
Cc1cc(Nc2cc(F)c(F)c(F)c2)cc(=O)n1-c1cc(F)c(F)c(F)c1,n,x,x,n
O=C(O)c1cc(-c2ccc(/C=C3\NC(=O)N(c4ccc(Cl)cc4)C3=O)o2)ccc1Cl,n,n,65,n
O=S(=O)(c1ccccc1)N1CCCc2nc(-c3ccc(Br)cc3)ccc21,n,x,x,n
C[C@H](NC(=O)c1ccco1)C(=O)Nc1nc(-c2ccccn2)cs1,n,n,n,n
COc1cc(/C=C2\SC(N3CCc4ccccc4C3)=NC2=O)cc(OC)c1OC,n,52,n,n
SMILES,ASAP1 inh,H9c2 protect,Neddylation inh,ARFGAP1 inh
O=C(CCOc1ccccc1)Nc1nnc(-c2ccc3c(c2)OCCO3)o1,n,n,n,n
CCOC(=O)N1CCN(C(=O)CSc2nc3c(cnn3-c3ccc(Cl)cc3)c(=O)[nH]2)CC1,n,n,n,n
CCOC(=O)/C(=C\Nc1cccc(OCc2ccccc2)c1)NC(=O)c1ccccc1,n,x,x,n
O=C(Nc1ccccc1N1CCOCC1)c1cc(-c2ccco2)nc2ccccc12,n,n,n,n
COc1ccc(Cn2c(=O)c3cccnc3n(Cc3ccc([N+](=O)[O-])cc3)c2=O)cc1,n,n,n,n
CCOC(=O)N1CCN(C(=O)CSc2nc3c(cnn3-c3ccc(C)cc3)c(=O)[nH]2)CC1,n,51,n,n
Cc1ccc(CNc2ncnc3ccc(-c4ccoc4C)cc23)o1,n,n,n,n
COc1cc(C(O)c2nc(-c3cccc(F)c3)cs2)ccc1F (stereo not drawn),n,n,n,n
Cc1ccc(C(=O)CSc2nc3ccccc3c(=O)[nH]2)cc1,n,47,n,n
CCn1c(O)c(/C=N/N=C2CCCC2)c2ccc(C3=NNC(=O)CC3)cc21,n,57,n,n
